# ChEMBL document CHEMBL4043283, “Discovery and Preclinical Development of IIIM-290, an Orally Active Potent Cyclin-Dependent Kinase Inhibitor” (J Med Chem, 2018)
# The source made the active and inactive calls. The calls are words filed in the database; no cut-off is given here.
# How the values were obtained:
# [1] = Half life in Sprague-Dawley rat at 10 mg/kg, po by LC-MS/MS analysis; assay type: ADME, organism-based; conditions: in vivo
# [2] = Ionization constant, pKa of compound by UV spectrophotometric analysis; assay type: physicochemical
# [3] = Half life in human liver S9 fraction preincubated for 5 mins followed by NADPH addition measured after 30 mins by LC-MS/MS analysis; assay type: ADME, tissue-based
# [4] = system: MIA PaCa-2; assay: Induction of apoptosis in human MIAPaCa2 cells assessed as PARP cleavage by Western blot method; assay type: functional, cell-based
# Procedure, shortened: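 Lysate protein quantified against a BSA standard; 70 μg resolved by SDS-PAGE, transferred to PVDF overnight at 4 °C, 30 V; blocked 1 h in 5% nonfat milk/TBST; primary antibodies 2–4 h, HRP anti-mouse secondary 1 h; ECL detection on X-ray film.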
# [5] = biological target: Cytochrome P450 2C9 (Homo sapiens, UniProt P11712); assay: Time-dependent inhibition of human CYP2C9 at 2 uM using fluorogenic substrate by fluorometric method; assay type: ADME
# [6] = system: Mus musculus; assay: Toxicity in CD1 nude mouse xenografted with human MOLT4 cells assessed as mortality at 50 mg/kg, po qd administered on day 10 to 25 post tumor inoculation; assay type: organism-based; conditions: in vivo
# [7] = Half life in monkey hepatocytes at 3 uM after 180 mins by LC-MS/MS analysis; assay type: ADME, cell-based, Macaca mulatta, Hepatocyte; conditions: rhesus monkey
# [8] = system: Liver; assay: Intrinsic clearance in mouse liver S9 fraction assessed per mg of protein preincubated for 5 mins followed by NADPH addition measured after 30 mins by LC-MS/MS analysis; assay type: ADME, tissue-based; conditions: s9, 0.5 h
# [9] = Growth inhibition of human HEK293 cells after 48 hrs by MTT assay; assay type: cell-based
# [10] = Ratio of Cmax in Sprague-Dawley rat at 30 mg/kg, po to GI50 for human MIAPaCa2 cells
# [11] = system: PBL; assay: Genotoxicity in human PBL at 0.125 to 2 ug/ml in presence of cytokinesis blocking agent cytochalasin B and absence of liver S9 fraction by micronucleus test; assay type: toxicity, cell-based
# [12] = biological target: Non-receptor tyrosine-protein kinase TYK2 (Homo sapiens) (UniProt P29597); assay: Inhibition of partial length wild type human Tyk2 expressed in mammalian expression system at 0.5 uM by KINOMEscan method relative to control
# Procedure, shortened: (§1)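 Competition binding screen (KINOMEscan) at 0.5 μM; primary binding read out as % of control, lower values indicating stronger interaction.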
# [13] = system: Ehrlich; assay: Antitumor activity against Swiss mouse EAC allografted in Swiss albino mouse assessed as tumor growth inhibition at 100 mg/kg, po administered for 9 day measured on day 13 relative to control; assay type: functional; conditions: read-out: TGI
# [14] = Half life in BALB/c mouse at 30 mg/kg, po by LC-MS/MS analysis; assay type: ADME, organism-based; conditions: in vivo
# [15] = Half life in dog liver S9 fraction preincubated for 5 mins followed by NADPH addition measured after 30 mins by LC-MS/MS analysis; assay type: ADME, tissue-based, Canis lupus familiaris
# [16] = Intrinsic clearance in monkey liver microsomes assessed per mg of protein at 100 uM after 30 mins by LC-MS/MS analysis; assay type: ADME, Macaca mulatta, microsome; conditions: rhesus monkey, read-out: CLH
# [17] = Half life in rat liver S9 fraction preincubated for 5 mins followed by NADPH addition measured after 30 mins by LC-MS/MS analysis; assay type: ADME, tissue-based
# Procedure, shortened: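 Parent loss followed over time to give half-life, with NADPH as cofactor for microsomal phase I metabolism.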
# [18] = system: Mus musculus; assay: Toxicity in CD1 nude mouse xenografted with human HCT116 cells assessed as change in body weight at 25 to 50 mg/kg, po qd administered on day 10 to 25 post tumor inoculation; assay type: organism-based; conditions: in vivo
# [19] = Cmax in Sprague-Dawley rat at 10 mg/kg, po by LC-MS/MS analysis; assay type: ADME, organism-based; parameters: dose 10 mg/kg, route oral; conditions: in vivo
# [20] = biological target: Citron Rho-interacting kinase (Homo sapiens) (UniProt O14578); assay: Inhibition of partial length wild type human CIT expressed in bacterial expression system at 0.5 uM by KINOMEscan method relative to control; procedure, shortened: as §1
# [21] = system: MIA PaCa-2; assay: Antitumor activity against human MIAPaCa2 cells xenografted in CD1 nude mouse assessed as tumor growth inhibition at 25 mg/kg, po qd administered on day 10 to 25 post tumor inoculation; assay type: functional, organism-based
# [22] = Apparent permeability across basolateral to apical side in human Caco2 cells after 90 mins by LC-MS/MS analysis; assay type: ADME, cell-based; conditions: Caco-2
# [23] = Metabolic stability in mouse plasma assessed as parent compound remaining after 8 hrs by HPLC method; assay type: ADME, cell-free; conditions: read-out: Stability
# [24] = Intrinsic clearance in monkey liver S9 fraction assessed per mg of protein preincubated for 5 mins followed by NADPH addition measured after 30 mins by LC-MS/MS analysis; assay type: ADME, tissue-based, Macaca mulatta; conditions: rhesus monkey, s9, 0.5 h
# [25] = Cmax in BALB/c mouse at 3 mg/kg, po by LC-MS/MS analysis; assay type: ADME, organism-based; parameters: dose 3 mg/kg, route oral; conditions: in vivo
# [26] = biological target: CDK6/cyclin D3 (Homo sapiens, UniProt Q00534); assay: Inhibition of CDK6/cyclin D3 (unknown origin) after 30 mins in presence of [33P]-gamma-ATP by filter binding assay; assay type: protein-complex assay
# [27] = system: MIA PaCa-2; assay: Induction of apoptosis in human MIAPaCa2 cells assessed as formation of apoptotic bodies after 24 hrs by scanning electron microscopy; assay type: functional, cell-based
# Procedure, shortened: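 Cells exposed to different compound concentrations for 24 h on coverslips, fixed in 2.5% glutaraldehyde in 0.1 M phosphate buffer pH 7.2 (4 °C, 24 h), postfixed in 1% OsO4 4 h, ethanol-dehydrated, critical-point dried with HMDS, gold-coated, imaged at 20 kV.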
# [28] = biological target: serum albumin (Homo sapiens, UniProt P02768); assay: Binding affinity to human serum albumin; assay type: ADME; conditions: read-out: PB (converted)
# [29] = Half life in BALB/c mouse at 3 mg/kg, po by LC-MS/MS analysis; assay type: ADME, organism-based; conditions: in vivo
# [30] = system: Salmonella typhimurium; assay: Mutagenicity in Salmonella typhimurium TA102 at 50 ug/plate in absence of liver S9 fraction by Ames test; assay type: toxicity; conditions: salmonella enterica subsp. enterica serovar typhimurium
# [31] = Protein binding in rat plasma at 3 uM after 5 hrs by equilibrium dialysis method; assay type: ADME, cell-free; conditions: read-out: PPB (converted)
# [32] = system: Mast/stem cell growth factor receptor Kit (Homo sapiens), P10721 [A829P]; assay: Inhibition of partial length human KIT A829P mutant expressed in mammalian expression system at 0.5 uM by KINOMEscan method relative to control; procedure, shortened: as §1
# [33] = Half life in dog liver microsomes at 100 uM after 30 mins by LC-MS/MS analysis; assay type: ADME, Canis lupus familiaris, microsome
# [34] = Apparent permeability across apical to basolateral side in human Caco2 cells after 90 mins by LC-MS/MS analysis; assay type: ADME, cell-based; conditions: Caco-2
# Procedure, shortened: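 Caco-2 monolayers were grown for 21 days. Test compound in HBSS containing 10 mM HEPES was added to the apical chamber, and samples were taken from both the apical and basolateral chambers.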
# [35] = system: NCI-H522; assay: Growth inhibition of human NCI-H522 cells after 48 hrs by MTT assay; assay type: functional; conditions: NCI-H522, 48 h
# Procedure, shortened: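 Cancer cell lines sourced from the National Cancer Institute (USA). Cells kept in appropriate growth medium at 37 °C, 95% humidity, 5% CO2. Antiproliferation read by tetrazolium (MTT) assay. GI50 values were determined only for compounds selected after an initial single-concentration screen.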
# [36] = Thermodynamic equilibrium solubility of compound in water after 5 hrs by shake flask method; assay type: physicochemical; conditions: read-out: Therm_solubility
# Sequence of CDK6/cyclin D3 (P30281 whole entry): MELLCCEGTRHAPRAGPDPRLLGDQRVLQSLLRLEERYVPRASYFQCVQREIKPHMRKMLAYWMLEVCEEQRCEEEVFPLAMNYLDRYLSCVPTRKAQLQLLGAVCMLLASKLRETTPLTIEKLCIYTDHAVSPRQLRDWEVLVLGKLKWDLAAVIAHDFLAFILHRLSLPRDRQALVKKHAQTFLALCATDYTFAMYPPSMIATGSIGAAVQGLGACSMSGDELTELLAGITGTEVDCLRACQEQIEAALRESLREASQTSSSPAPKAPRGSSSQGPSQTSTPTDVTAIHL
# Sequence of CDK6/cyclin D3 (Q00534 whole entry): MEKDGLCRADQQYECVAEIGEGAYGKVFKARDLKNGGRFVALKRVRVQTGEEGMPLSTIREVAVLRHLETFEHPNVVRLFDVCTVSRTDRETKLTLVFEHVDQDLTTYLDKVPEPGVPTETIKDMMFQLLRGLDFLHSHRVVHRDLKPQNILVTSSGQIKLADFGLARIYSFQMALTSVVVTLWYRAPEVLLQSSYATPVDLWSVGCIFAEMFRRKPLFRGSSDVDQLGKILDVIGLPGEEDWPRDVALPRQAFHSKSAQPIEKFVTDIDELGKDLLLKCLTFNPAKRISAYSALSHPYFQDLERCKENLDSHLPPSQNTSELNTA
# Sequence of Mast/stem cell growth factor receptor Kit (Homo sapiens), P10721 [A829P] (P10721 whole entry A829P): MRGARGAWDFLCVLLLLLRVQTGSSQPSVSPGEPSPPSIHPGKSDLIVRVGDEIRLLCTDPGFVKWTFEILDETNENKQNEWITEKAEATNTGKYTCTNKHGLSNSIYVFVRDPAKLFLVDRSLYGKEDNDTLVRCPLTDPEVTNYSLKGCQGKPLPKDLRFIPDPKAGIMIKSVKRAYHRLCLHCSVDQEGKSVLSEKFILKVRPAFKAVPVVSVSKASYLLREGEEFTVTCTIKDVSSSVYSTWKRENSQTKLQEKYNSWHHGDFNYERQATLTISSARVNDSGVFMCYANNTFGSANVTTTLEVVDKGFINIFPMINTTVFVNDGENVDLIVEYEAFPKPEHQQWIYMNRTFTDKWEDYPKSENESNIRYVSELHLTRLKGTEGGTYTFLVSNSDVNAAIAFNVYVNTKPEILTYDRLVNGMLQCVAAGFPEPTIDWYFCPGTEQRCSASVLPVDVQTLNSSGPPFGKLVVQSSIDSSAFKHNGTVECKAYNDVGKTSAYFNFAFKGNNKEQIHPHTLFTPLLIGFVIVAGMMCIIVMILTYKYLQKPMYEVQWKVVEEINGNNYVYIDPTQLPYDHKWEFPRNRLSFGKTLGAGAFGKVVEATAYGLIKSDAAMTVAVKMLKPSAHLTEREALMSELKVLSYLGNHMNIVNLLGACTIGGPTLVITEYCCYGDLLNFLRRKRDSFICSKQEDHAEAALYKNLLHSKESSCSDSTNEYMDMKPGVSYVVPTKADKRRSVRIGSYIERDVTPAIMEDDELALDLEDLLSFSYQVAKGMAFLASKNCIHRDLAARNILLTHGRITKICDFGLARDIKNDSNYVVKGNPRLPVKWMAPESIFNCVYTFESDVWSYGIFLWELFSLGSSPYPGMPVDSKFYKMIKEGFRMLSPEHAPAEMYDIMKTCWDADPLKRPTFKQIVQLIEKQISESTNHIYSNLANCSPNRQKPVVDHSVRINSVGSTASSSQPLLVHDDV
# Sequence of Citron Rho-interacting kinase (Homo sapiens) (O14578 whole entry): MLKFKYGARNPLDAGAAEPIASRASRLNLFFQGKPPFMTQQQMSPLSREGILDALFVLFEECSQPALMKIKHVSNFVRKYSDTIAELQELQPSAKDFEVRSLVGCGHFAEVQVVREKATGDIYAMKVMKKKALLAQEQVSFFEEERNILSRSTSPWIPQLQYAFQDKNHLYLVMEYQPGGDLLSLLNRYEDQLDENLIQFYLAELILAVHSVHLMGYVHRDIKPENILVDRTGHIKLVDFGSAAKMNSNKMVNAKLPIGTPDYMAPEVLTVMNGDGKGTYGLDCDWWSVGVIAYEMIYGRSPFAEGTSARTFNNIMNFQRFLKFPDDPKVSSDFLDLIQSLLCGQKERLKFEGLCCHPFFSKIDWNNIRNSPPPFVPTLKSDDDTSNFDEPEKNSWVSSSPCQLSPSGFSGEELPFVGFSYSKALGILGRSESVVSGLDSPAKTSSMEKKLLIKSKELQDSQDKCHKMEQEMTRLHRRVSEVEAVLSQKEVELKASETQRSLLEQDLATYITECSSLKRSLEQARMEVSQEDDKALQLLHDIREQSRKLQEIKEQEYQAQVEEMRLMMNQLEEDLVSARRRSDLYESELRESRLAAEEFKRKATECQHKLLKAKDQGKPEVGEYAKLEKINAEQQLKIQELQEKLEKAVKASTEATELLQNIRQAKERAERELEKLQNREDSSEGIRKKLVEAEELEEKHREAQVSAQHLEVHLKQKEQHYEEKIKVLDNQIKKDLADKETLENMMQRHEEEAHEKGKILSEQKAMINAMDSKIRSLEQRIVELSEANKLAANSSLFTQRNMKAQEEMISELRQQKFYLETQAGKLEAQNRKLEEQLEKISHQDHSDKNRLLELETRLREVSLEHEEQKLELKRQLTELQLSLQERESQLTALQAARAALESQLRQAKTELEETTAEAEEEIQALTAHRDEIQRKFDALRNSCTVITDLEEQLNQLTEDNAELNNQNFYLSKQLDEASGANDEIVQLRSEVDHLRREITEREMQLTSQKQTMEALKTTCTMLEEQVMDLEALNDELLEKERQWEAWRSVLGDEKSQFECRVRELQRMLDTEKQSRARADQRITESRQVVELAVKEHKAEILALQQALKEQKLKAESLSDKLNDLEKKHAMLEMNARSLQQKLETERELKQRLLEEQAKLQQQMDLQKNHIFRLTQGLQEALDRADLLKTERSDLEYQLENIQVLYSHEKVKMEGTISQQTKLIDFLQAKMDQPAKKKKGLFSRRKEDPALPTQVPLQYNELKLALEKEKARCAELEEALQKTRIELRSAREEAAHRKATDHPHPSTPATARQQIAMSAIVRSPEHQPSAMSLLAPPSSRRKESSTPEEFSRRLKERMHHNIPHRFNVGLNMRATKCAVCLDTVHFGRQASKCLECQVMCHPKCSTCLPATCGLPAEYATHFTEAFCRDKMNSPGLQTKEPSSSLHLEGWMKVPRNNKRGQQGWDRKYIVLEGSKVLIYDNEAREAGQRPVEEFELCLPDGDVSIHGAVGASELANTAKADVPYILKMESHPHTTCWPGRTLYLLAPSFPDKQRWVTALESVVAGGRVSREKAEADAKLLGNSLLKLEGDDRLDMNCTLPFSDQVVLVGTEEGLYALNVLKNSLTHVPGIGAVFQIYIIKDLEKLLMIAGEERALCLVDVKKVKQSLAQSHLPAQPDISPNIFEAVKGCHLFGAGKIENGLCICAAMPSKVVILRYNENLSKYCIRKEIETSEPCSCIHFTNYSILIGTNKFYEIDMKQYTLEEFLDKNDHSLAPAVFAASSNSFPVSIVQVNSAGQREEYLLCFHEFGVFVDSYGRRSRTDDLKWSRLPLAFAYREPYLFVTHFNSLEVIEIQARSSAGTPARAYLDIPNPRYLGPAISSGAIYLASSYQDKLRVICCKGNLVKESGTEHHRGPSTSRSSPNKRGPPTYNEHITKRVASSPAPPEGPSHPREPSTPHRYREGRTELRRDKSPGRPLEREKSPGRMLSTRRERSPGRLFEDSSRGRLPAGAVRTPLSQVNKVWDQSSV
# Sequence of serum albumin (P02768 whole entry): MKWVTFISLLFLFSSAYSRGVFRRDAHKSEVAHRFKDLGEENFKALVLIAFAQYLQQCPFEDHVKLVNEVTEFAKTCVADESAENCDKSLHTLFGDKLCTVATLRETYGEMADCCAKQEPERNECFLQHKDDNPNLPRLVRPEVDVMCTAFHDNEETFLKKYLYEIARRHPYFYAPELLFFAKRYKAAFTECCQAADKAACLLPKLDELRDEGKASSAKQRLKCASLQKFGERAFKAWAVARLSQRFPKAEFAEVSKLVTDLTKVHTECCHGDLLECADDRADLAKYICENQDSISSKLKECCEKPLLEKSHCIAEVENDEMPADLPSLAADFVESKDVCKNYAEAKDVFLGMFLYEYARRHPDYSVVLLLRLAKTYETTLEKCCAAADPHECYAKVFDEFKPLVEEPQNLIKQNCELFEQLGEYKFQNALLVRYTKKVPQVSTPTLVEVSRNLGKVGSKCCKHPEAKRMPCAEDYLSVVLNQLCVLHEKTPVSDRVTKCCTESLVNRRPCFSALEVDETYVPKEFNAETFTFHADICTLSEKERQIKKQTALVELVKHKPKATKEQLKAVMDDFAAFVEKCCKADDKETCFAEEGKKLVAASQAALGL
# Sequence of Cytochrome P450 2C9 (P11712 whole entry): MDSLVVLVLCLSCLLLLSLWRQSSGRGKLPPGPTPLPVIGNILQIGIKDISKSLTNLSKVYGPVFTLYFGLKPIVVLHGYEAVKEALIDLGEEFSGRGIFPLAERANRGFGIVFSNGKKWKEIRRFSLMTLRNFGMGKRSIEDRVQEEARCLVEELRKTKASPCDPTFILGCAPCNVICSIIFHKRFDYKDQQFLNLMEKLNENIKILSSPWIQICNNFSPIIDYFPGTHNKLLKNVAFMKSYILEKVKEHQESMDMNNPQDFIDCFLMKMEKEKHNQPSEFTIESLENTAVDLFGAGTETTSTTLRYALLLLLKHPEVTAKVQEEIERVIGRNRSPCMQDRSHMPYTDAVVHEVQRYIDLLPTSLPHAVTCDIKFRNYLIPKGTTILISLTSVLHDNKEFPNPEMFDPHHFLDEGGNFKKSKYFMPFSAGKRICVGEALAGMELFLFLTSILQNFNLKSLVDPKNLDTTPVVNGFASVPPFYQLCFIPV
structure (smiles),measurement,setting,value
CN1CC[C@H](c2c(O)cc(O)c3c(=O)cc(/C=C/c4c(Cl)cccc4Cl)oc23)[C@H](O)C1,half-life,[1],5.16 h
same,pKa,[2],5.4
same,half-life,[3],1.2 h
same,Activity,[4],Dose-dependent effect
same,TDI,[5],Not Active
same,Activity,[6],Non-Toxic
same,half-life at 3 µM,[7],5.43 h
same,CLint,[8],16 µL/min/mg
same,GI50 at 48 h,[9],22 µM
same,Ratio,[10],4
same,Activity,[11],Non-Toxic
same,inhibition,[12],> 98%
same,inhibition in vivo at 100 mg/kg,[13],39%
same,half-life,[14],3.62 h
same,half-life,[15],1.95 h
same,microsomal CLint at 100 µM,[16],54.8 µL/min/mg
same,half-life,[17],0.517 h
same,Activity,[18],Non-Toxic
same,Cmax,[19],900 nM
same,inhibition,[20],> 98%
same,TGI,[21],inactive
same,Papp B→A at 1.5 h,[22],3.9 ×10⁻⁶ cm/s
same,remaining at 8 h,[23],94%
same,CLint,[24],25 µL/min/mg
same,Cmax,[25],216 nM
same,IC50,[26],0.199 µM
same,Activity,[27],Active
same,fraction unbound,[28],0.033
same,half-life,[29],3.09 h
same,Activity,[30],Non-Toxic
same,"fraction unbound at 5 h, 3 µM",[31],0.046
same,inhibition,[32],> 98%
same,half-life at 100 µM,[33],0.4 h
same,Papp A→B at 1.5 h,[34],2.1 ×10⁻⁶ cm/s
same,GI50,[35],5 µM
same,solubility thermodynamic at 5 h,[36],20.3 µg/mL
